Experimental data published in ChEMBL document CHEMBL4024799, “Synthesis and Biological Characterization of Aryl Uracil Inhibitors of Hepatitis C Virus NS5B Polymerase: Discovery of ABT-072, a trans-Stilbene Analog with Good Oral Bioavailability” (J Med Chem, 2018).
Active and inactive are the calls of the source. No cut-off for these calls is given here.

Key:
[1] = AUC (0 to 24 hrs) in human infected with HCV genotype 1 at 160 mg administered once daily for 2 days; assay type: ADME; parameters: time < 24 hr, dose 160 mg; details: in vivo
Procedure, shortened: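 HCV GT1-infected patients (N=4) given 160 mg once daily for 2 days; plasma Cmax, AUC and t1/2 determined.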

Hepatitis C virus [2] = test: Antiviral activity against HCV genotype 1b Con1 infected in human HuH7 cells harboring HCV subgenomic bicistronic replicon after 3 days in presence of 40% human plasma by luciferase reporter gene assay; assay type: functional, cell-based, Hepacivirus hominis; details: genotype 1b Con1, Huh-7, 72 h
Procedure, shortened: (§1)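 Subgenomic genotype 1a (H77) or 1b (Con1) replicons carrying firefly luciferase, transfected into Huh-7 cells. Replication inhibition was read as luciferase level in cell lysate on a luminometer and reported as EC50. Runs were done without human plasma or with 40% human plasma added, to assess inhibitor–protein binding.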

[3] = Tmax in human at 160 mg administered as single dose; assay type: ADME; details: in vivo
[4] = Oral bioavailability in dog at 30 mg/kg; assay type: ADME, organism-based, Canis lupus familiaris; details: in vivo
[5] = Inhibition of HCV genotype 3a NS5B RNA dependent RNA polymerase assessed as reduction in [3H]UTP incorporation in to RNA preincubated for 15 mins followed by [3H]UTP addition measured after 3 hrs by microbeta scintillation counting method; parameters: species or system Hepatitis C virus subtype 3a
[6] = Tmax in human infected with HCV genotype 1 at 160 mg administered once daily for 2 days; assay type: ADME; details: in vivo
[7] = AUC (infinity) in human at 80 mg administered as single dose; assay type: ADME; parameters: dose 80 mg, time infinity; details: in vivo
Procedure, shortened: (§2)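 Single oral doses of 80, 160 or 320 mg in healthy subjects; plasma concentration-time profiles reported as mean (+SD); Cmax and terminal phase half-life derived.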

Plasma = test: Drug level in po dosed dog plasma up to 24 hrs; assay type: ADME, organism-based, Canis lupus familiaris; details: in vivo
Procedure, shortened: (§3)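 Dogs given oral doses; liver tissue and plasma drug levels measured at 12 and 24 h; liver:plasma ratio calculated.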

[8] = Drug level in dog liver at 2.5 mg/kg, po after 24 hrs; assay type: ADME, organism-based, Canis lupus familiaris; details: read-out: Drug uptake; procedure, shortened: as §3
[9] = Cmax in human at 80 mg administered as single dose; assay type: ADME; parameters: dose 80 mg; details: in vivo; procedure, shortened: as §2
[10] = Tmax in human at 320 mg administered as single dose; assay type: ADME; details: in vivo
[11] = Cmax in human at 320 mg administered as single dose; assay type: ADME; parameters: dose 320 mg; details: in vivo; procedure, shortened: as §2
[12] = Cmax in dog at 2.5 mg/kg, po; assay type: ADME, organism-based, Canis lupus familiaris; parameters: dose 2.5 mg/kg, route oral; details: in vivo
Hepatitis C virus [13] = test: Antiviral activity against HCV genotype 1b Con1 infected in human HuH7 cells harboring HCV subgenomic bicistronic replicon after 3 days by luciferase reporter gene assay; assay type: functional, cell-based, Hepacivirus hominis; details: genotype 1b Con1, Huh-7, 72 h; procedure, shortened: as §1
[14] = Cmax in human at 160 mg administered as single dose; assay type: ADME; parameters: dose 160 mg; details: in vivo; procedure, shortened: as §2
[15] = Plasma clearance in Sprague-Dawley rat at 5 mg/kg, iv; assay type: ADME, organism-based
Procedure, shortened: (§4)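 Sprague-Dawley rats, n = 3 per experiment; solution in DMSO:PEG400 (1:9, v/v) given IV or oral; 5 mg/kg for both routes, and 30 mg/kg oral; plasma t1/2, Vss, clearance, Cmax, AUC and F% determined.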

Hepatitis C virus [16] = test: Antiviral activity against HCV genotype 1 infected in human assessed as decrease in viral RNA load at 160 mg administered once daily for 2 days; assay type: functional, Hepacivirus hominis
Procedure, shortened: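 HCV GT1-infected patients (N=4) given 160 mg once daily for 2 days; read-out was least squares mean maximum decrease from baseline in HCV RNA (log10 IU/mL).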

[17] = Oral bioavailability in Sprague-Dawley rat at 30 mg/kg; assay type: ADME, organism-based; details: in vivo; procedure, shortened: as §4
Canis familiaris [18] = test: AUC in dog at 2.5 mg/kg, iv; assay type: ADME, organism-based, Canis lupus familiaris; details: in vivo
[19] = Oral bioavailability in dog at 2.5 mg/kg; assay type: ADME, organism-based, Canis lupus familiaris; details: in vivo
[20] = system: Hepatitis C virus (isolate BK); test: Inhibition of HCV genotype 1b BK NS5B RNA dependent RNA polymerase Y448H mutant assessed as reduction in [3H]UTP incorporation in to RNA preincubated for 15 mins followed by [3H]UTP addition measured after 3 hrs by microbeta scintillation counting method
Procedure, shortened: (§5)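 Standard NS5B polymerase inhibition assay using genotype 1a (H77) or 1b (BK) enzyme. RNA product formation was measured as ³H-UTP incorporated into RNA, read by scintillation counting. IC50 was calculated with a standard IC50 equation.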

[21] = Ratio of drug level in dog liver to plasma at 2.5 mg/kg, po after 24 hrs; assay type: ADME, organism-based, Canis lupus familiaris
[22] = AUC (infinity) in human at 160 mg administered as single dose; assay type: ADME; parameters: dose 160 mg, time infinity; details: in vivo; procedure, shortened: as §2
[23] = system: Hepatitis C virus (isolate H77); test: Inhibition of HCV genotype 1a H77 NS5B RNA dependent RNA polymerase C316H mutant assessed as reduction in [3H]UTP incorporation in to RNA preincubated for 15 mins followed by [3H]UTP addition measured after 3 hrs by microbeta scintillation counting method; procedure, shortened: as §5
[24] = Volume of distribution at steady state in Sprague-Dawley rat at 5 mg/kg, iv; assay type: ADME, organism-based; details: in vivo, read-out: Vdss
Procedure, shortened: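 Sprague-Dawley rats, n = 3 per experiment, each given a 5 mg/kg intravenous dose. The compound was formulated as a solution in DMSO:PEG400 (1:9, v/v). Plasma concentration–time data were used to derive pharmacokinetic parameters, including Vss.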

[25] = Half life in Sprague-Dawley rat at 30 mg/kg, po; assay type: ADME, organism-based; details: in vivo; procedure, shortened: as §4
Canis familiaris [26] = test: AUC in dog at 30 mg/kg, po; assay type: ADME, organism-based, Canis lupus familiaris; details: in vivo
[27] = Terminal half life in human at 80 mg administered as single dose; assay type: ADME; details: in vivo, read-out: beta t1/2 (converted); procedure, shortened: as §2
Hepatitis C virus [28] = test: Antiviral activity against HCV genotype 1 infected in human assessed as sustained virologic response at 400 mg administered once daily in combination with ABT-450/r and ribavirin; assay type: functional, Hepacivirus hominis
Procedure, shortened: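 GT1-infected adults given 400 mg once daily together with ABT-450/ritonavir and ribavirin; sustained virologic response assessed 24 weeks after treatment.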

Canis familiaris [29] = test: AUC in dog at 2.5 mg/kg, po; assay type: ADME, organism-based, Canis lupus familiaris; details: in vivo
[30] = Cmax in Sprague-Dawley rat at 5 mg/kg, po; assay type: ADME, organism-based; parameters: dose 5 mg/kg, route oral; details: in vivo; procedure, shortened: as §4
[31] = Ratio of drug level in Sprague-Dawley rat liver to plasma at 5 mg/kg, po after 24 hrs; assay type: ADME, organism-based
Procedure, shortened: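 Male/female not given; Sprague-Dawley rats, n = 3 per experiment, single 5 mg/kg oral dose given as a solution in DMSO:PEG400 (1:9, v/v). Drug concentrations measured in liver tissue and plasma at 12 h and 24 h post-dose; value reported as the liver-to-plasma concentration ratio.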

[32] = Volume of distribution at steady state in dog at 2.5 mg/kg, iv; assay type: ADME, organism-based, Canis lupus familiaris; details: in vivo, read-out: Vdss
[33] = Half life in Sprague-Dawley rat at 5 mg/kg, iv; assay type: ADME, organism-based; details: in vivo; procedure, shortened: as §4
[34] = Terminal half life in human at 160 mg administered as single dose; assay type: ADME; details: in vivo, read-out: beta t1/2 (converted); procedure, shortened: as §2
[35] = system: Hepatitis C virus (isolate BK); test: Inhibition of HCV genotype 1b BK NS5B RNA dependent RNA polymerase M414T mutant assessed as reduction in [3H]UTP incorporation in to RNA preincubated for 15 mins followed by [3H]UTP addition measured after 3 hrs by microbeta scintillation counting method; procedure, shortened: as §5
[36] = AUC in Sprague-Dawley rat at 5 mg/kg, po; assay type: ADME, organism-based; details: in vivo; procedure, shortened: as §4
[37] = system: Hepatitis C virus (isolate H77); test: Inhibition of HCV genotype 1a H77 NS5B RNA dependent RNA polymerase M414T mutant assessed as reduction in [3H]UTP incorporation in to RNA preincubated for 15 mins followed by [3H]UTP addition measured after 3 hrs by microbeta scintillation counting method; procedure, shortened: as §5

SMILES: COc1c(/C=C/c2ccc(NS(C)(=O)=O)cc2)cc(-n2ccc(=O)[nH]c2=O)cc1C(C)(C)C [ABT-072]
- AUC at 24 h [1]: 4180 ng·h/mL
- EC50 (Hepatitis C virus [2]): 2.4 nM
- Tmax [3]: 6.8 h
- bioavailability [4]: 61%
- IC50 [5]: 3000 nM
- Tmax [6]: 3.6 h
- AUC(0-inf) [7]: 2440 ng·h/mL
- Drug uptake (Plasma): Dose-dependent effect
- concentration at 24 h [8]: > 1000 ng/g
- Cmax [9]: 180 ng/mL
- Tmax [10]: 8.8 h
- Cmax [11]: 486 ng/mL
- Cmax [12]: 880 ng/mL
- EC50 (Hepatitis C virus [13]): 0.3 nM
- Cmax [14]: 303 ng/mL
- clearance [15]: 15 mL/min/kg
- Activity (Hepatitis C virus [16]): 1.18 log10IU/ml
- bioavailability [17]: 63%
- AUC (Canis familiaris [18]): 16800 ng·h/mL
- bioavailability [19]: 86%
- inhibition [20]: inactive
- Kp at 24 h [21]: 10
- AUC(0-inf) [22]: 4640 ng·h/mL
- inhibition [23]: inactive
- Vd [24]: 3.7 L/kg
- half-life [25]: 3.5 h
- AUC (Canis familiaris [26]): 124000 ng·h/mL
- half-life [27]: 8.17 h
- Activity (Hepatitis C virus [28]): 91%
- AUC (Canis familiaris [29]): 14400 ng·h/mL
- Cmax [30]: 280 ng/mL
- Kp at 24 h [31]: 46
- Vd [32]: 1.5 L/kg
- half-life [33]: 2.9 h
- half-life [34]: 7.63 h
- inhibition [35]: inactive
- AUC [36]: 2520 ng·h/mL
- inhibition [37]: inactive
